This note sets out measurements from ChEMBL document CHEMBL4725352, “Identification of New Nitric Oxide-Donating Peptides with Dual Biofilm Eradication and Antibacterial Activities for Intervention of Device-Related Infections” (J Med Chem, 2020).

Active and inactive are the calls of the source. The calls are words filed in the database; no cut-off is given here. Where a SMILES comes first, the peptide text is derived from it. The star is where a group is joined. X1 = COC(=O)[C@H](Cc1ccc(Oc2no[n+]([O-])c2S(=O)(=O)c2ccccc2)cc1)NC(=O)CCCc1cn(CC(=O)*)nn1 Some results are limits rather than exact numbers.

The test system of data set [1] is Staphylococcus aureus. Briefly: Antibiofilm activity against Staphylococcus aureus ATCC 6538 assessed as decrease in living bacterial cells in biofilm on bottom of confocal dish at 100 uM incubated for 12 hrs by live-cell fluorescence staining assay. In kind it is functional. The procedure, abridged: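 S. aureus (10⁸ cfu/mL, 2 mL) cultured one day at 37 °C, 5% CO₂ in confocal dishes, then washed 3× with saline. TSB with compound at 100 µM was added for 12 h. The dish was washed and live-cell fluorescence stained for 15 min. Bottom biofilm was imaged by 3D confocal microscopy.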

Data set [2] concerns Staphylococcus aureus. Description: Antibiofilm activity against Staphylococcus aureus ATCC 6538 infected in mouse assessed as reduction in bacterial infection by measuring colony counts at 0.25 umol/kg, sc administered every 12 hrs for 3 days by plate colony counting assay (reference value: 6.40 +/- 0.28). The conditions noted are these: dose 0.25 µmol/kg. The data set is classed as functional.

Data set [3] relates to Escherichia coli. Briefly: Antibiofilm activity against Escherichia coli ATCC 8099 assessed as inhibition of biofilm formation at 100 uM incubated for 12 hrs by crystal violet staining assay relative to control. In kind it is functional. The essentials:
(§1)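 Bacterial culture (10⁸ cfu/mL) grown 24 h in 96-well plates, then washed 3× with saline. Wells were incubated 12 h with test compound in TSB. Biofilm was fixed with methanol 15 min and stained with 1% crystal violet 5 min at room temperature. Dye was solubilized in ethanol for 30 min at 37 °C and OD read at 600 nm. Compared with vehicle control; mean ± S.D., n = 3.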

Data set [4] concerns Staphylococcus aureus. Briefly: Antibiofilm activity against Staphylococcus aureus ATCC 6538 assessed as inhibition of biofilm formation at 100 uM incubated for 12 hrs in presence of NO scavenger PTIO by crystal violet staining assay relative to control. In kind it is functional, organism-based.
Data set [5] concerns Escherichia coli. Briefly: Antimicrobial activity against Escherichia coli ATCC 8099 incubated for 20 hrs by microdilution assay. The data set is classed as functional. A general note: In broth dilution the organism is exposed to a series of concentrations in liquid medium.
Data set [6] relates to Staphylococcus aureus. Description: Antibiofilm activity against Staphylococcus aureus ATCC 6538 assessed as inhibition of continuous biofilm growth at 100 uM measured every 15 mins for 9 hrs by biofilm dynamic detection assay. In kind it is functional, organism-based. The essentials:
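S. aureus (10⁸ cfu/mL in TSB) grown one day at 37 °C, 5% CO₂ on a real-time impedance cell analyzer to form biofilm. After saline washes (3×), medium containing compound at 100 µM was added. Biofilm index was recorded every 15 min for 9 h, blank-subtracted and normalized (lowest point 0, highest 1).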

Data set [7] relates to Escherichia coli. Briefly: Antibiofilm activity against Escherichia coli ATCC 8099 assessed as inhibition of biofilm formation at 100 uM incubated for 12 hrs in presence of NO scavenger PTIO by crystal violet staining assay relative to control. In kind it is functional, organism-based.
Data set [8] has as its system Staphylococcus aureus. Description: Antimicrobial activity against Staphylococcus aureus ATCC 6538 incubated for 20 hrs by microdilution assay. The data set is classed as functional.
Data set [9] concerns Staphylococcus aureus. Briefly: Antibiofilm activity against Staphylococcus aureus ATCC 6538 assessed as dispersion of formed biofilms at 100 uM incubated for 12 hrs by scanning electron microscopy. The data set is classed as functional, organism-based. The procedure, abridged:
(§2)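 Bacteria (10⁸ cfu/mL) grown on silicon slices in TSB for 24 h. Medium was removed and slices washed 3× with saline. Slices were then incubated 12 h in TSB containing test compound at 100 µM, or TSB alone. Slices were gold-sputtered and imaged by cold field emission SEM.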

For data set [10], the system named is Escherichia coli. Description: Antibiofilm activity against Escherichia coli ATCC 8099 assessed as dispersion of formed biofilms at 100 uM incubated for 12 hrs by scanning electron microscopy. In kind it is functional, organism-based. The essentials:
as §2

Data set [11] concerns Staphylococcus aureus. Description: Induction of NO release in Staphylococcus aureus ATCC 6538 at 10 uM incubated for 4 hrs by Griess assay. In kind it is functional, organism-based. The essentials: (§3)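 Bacteria (10⁸ cfu/mL in saline) incubated with compound at 10 µM for 4 h at 37 °C, 5% CO₂. Cells were centrifuged and lysed, and the lysate centrifuged at 10,000 g for 5 min. Nitrite in the supernatant was measured by Griess reagent at 540 nm against a NaNO₂ standard curve.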
Background: Griess reagent forms a coloured azo dye with nitrite.

Data set [12] concerns Staphylococcus aureus. Briefly: Antibacterial activity against Staphylococcus aureus ATCC 6538 assessed as killing of living planktonic bacterial cells in supernatant at 100 uM incubated for 12 hrs by OD measurement.
The test system of data set [13] is Escherichia coli. Description: Induction of NO release in Escherichia coli ATCC 8099 at 10 uM incubated for 4 hrs by Griess assay. In kind it is functional, organism-based. The procedure, abridged: as §3
Data set [14] deals with Staphylococcus aureus. Briefly: Antibiofilm activity against Staphylococcus aureus ATCC 6538 assessed as inhibition of biofilm formation at 100 uM incubated for 12 hrs by crystal violet staining assay relative to control. The data set is classed as functional. The essentials:
as §1

The next data set concerns Erythrocyte. Description: Induction of hemolysis in mouse erythrocytes incubated for 3 hrs. In kind it is cell-based. The essentials: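 2% erythrocyte suspension from mouse blood, mixed with sample in 0.9% NaCl. Controls were saline (negative) and water (positive). Incubated 3 h at 37 °C, 5% CO₂; hemolysis degree calculated by standard curve. Dose-dependent series; HC₅₀ derived.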

Data set [15] relates to Cell membrane. Description: Induction of cell membrane rupture in Staphylococcus aureus ATCC 6538 assessed as induction of cell content spillage at 200 uM incubated for 60 mins by scanning electron microscopy. The procedure, abridged: (§4)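 Bacteria incubated in TSB alone or TSB with compound at 200 µM for 60 min. Cells were pelleted, fixed in 4% paraformaldehyde, dropped onto silicon slices, gold-sputtered and imaged by cold field emission SEM.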

Data set [16] concerns Cell membrane. Briefly: Induction of cell membrane rupture in Staphylococcus aureus ATCC 6538 at 200 uM incubated for 60 mins by scanning electron microscopy. The procedure, abridged: as §4
A short description of data set [17]: Toxicity in rat assessed as effect on blood as effect on blood pressure at 0.172 umol/kg, sc measured after 6 hrs post dose by non-invasive blood pressure monitoring. Particulars: in vivo, dose 0.172 µmol/kg. In kind it is organism-based. The procedure, abridged:
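Healthy rats given a single sc dose of 0.172 µmol/kg in aqueous solution, with saline as control. Tail-artery blood pressure measured non-invasively at 0, 1, 3 and 6 h.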

Data set [18] relates to Staphylococcus aureus. Description: Antibiofilm activity against Staphylococcus aureus ATCC 6538 infected in mouse assessed as reduction in bacterial inflammation in vicinity tissues of implanted site at 0.25 umol/kg, sc administered every 12 hrs for 3 days by H and E staining based assay. The data set is classed as functional, organism-based. Particulars: dose 0.25 µmol/kg. The essentials: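 Mouse PDMS-implant S. aureus biofilm model dosed 0.25 µmol/kg sc in 5% DMSO/saline every 12 h for 3 days. Muscle tissue near the implant site was fixed 24 h, paraffin-embedded, sectioned and H&E stained to assess bacterial spread.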

For data set [19], the system named is Cell membrane. Description: Induction of cell membrane rupture in Escherichia coli ATCC 8099 assessed as induction of cell content spillage at 200 uM incubated for 60 mins by scanning electron microscopy. The procedure, abridged: as §4
For data set [20], the system named is Cell membrane. Description: Induction of cell membrane rupture in Escherichia coli […] ATCC 8099 at 200 uM incubated for 60 mins by scanning electron microscopy. The data set is classed as subcellular. The procedure, abridged:
as §4

Data set [21] concerns Staphylococcus aureus. Description: Antibiofilm activity against Staphylococcus aureus ATCC 6538 infected in mouse assessed as reduction in skin ulceration near implanted site at 0.25 umol/kg, sc administered every 12 hrs for 3 days. The data set is classed as functional, organism-based. Particulars: dose 0.25 µmol/kg. The procedure, abridged: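 Mouse PDMS-implant S. aureus biofilm model (biofilm-coated slices placed subcutaneously in the back). Dosing was 0.25 µmol/kg sc in 5% DMSO/saline every 12 h for 3 days. Skin at the implant site was photographed every 12 h after implantation for ulceration.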

The subject of data set [22] is Staphylococcus aureus. Briefly: Antibiofilm activity against Staphylococcus aureus ATCC 6538 infected in mouse assessed as reduction in bacterial infection by measuring colony counts at 0.25 umol/kg, sc administered every 12 hrs for 3 days co-treated with 0.25 umol/kg NO scavenger PTIO by plate colony counting assay (reference value: 6.40 +/- 0.28). Particulars: dose 0.25 µmol/kg. In kind it is functional.

The test system of data set [23] is Staphylococcus aureus. Description: Induction of NO release in CDNB-pretreated Staphylococcus aureus ATCC 6538 at 10 uM incubated for 4 hrs by Griess assay. In kind it is functional, organism-based. The procedure, abridged: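 S. aureus (10⁸ cfu/mL in saline) pretreated with 100 µM CDNB for 0.5 h at 37 °C, then pelleted. Cells were incubated with compound at 10 µM in saline for 4 h. After lysis, nitrite was quantified by Griess reagent at 540 nm against a NaNO₂ standard curve.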

Data set [24] relates to Staphylococcus aureus. Description: Antibiofilm activity against Staphylococcus aureus ATCC 6538 assessed as inhibition of continuous biofilm growth at 100 uM incubated for 1-2 hrs by biofilm dynamic detection assay. Particulars: time hrs 1-2. In kind it is functional, organism-based. The procedure, abridged: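 S. aureus biofilm grown 24 h at 37 °C, 5% CO₂ from 10⁸ cfu/mL in TSB while impedance was recorded in real time (xCELLigence RTCA). Supernatant removed, saline-washed three times, then compound added at 100 µM in TSB. Biofilm index read every 15 min for 9 h, blank subtracted and normalised 0–1, compared with TSB control.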

A word on the inhibition: it is how much of the control response was suppressed. Broadly, the MIC is the least concentration at which growth counts as inhibited. Low readings indicate a more susceptible organism, high ones a less susceptible organism. On to `COC(=O)[C@@H](N)Cc1ccc(Oc2no[n+]([O-])c2S(=O)(=O)c2ccccc2)cc1`, for which the inhibition result in the data set with Staphylococcus aureus [1] is “Active”. The Activity with Staphylococcus aureus [2] is 4.91 log10CFU. For the same molecule, the values for the inhibition at 100 µM with Escherichia coli [3] and in the data set on Staphylococcus aureus [14] were 81.2% and 44.4%, respectively. Besides, the inhibition result with Staphylococcus aureus [4], in the data set with Staphylococcus aureus [6] and with Escherichia coli [7] was “inactive” in each case. Moreover, the MIC with Escherichia coli [5] and against Staphylococcus aureus [8] was more than 50 µM throughout. Also, the outcome in the data set on Staphylococcus aureus [9], with Escherichia coli [10], in the data set with Staphylococcus aureus [11] and with Escherichia coli [13] was Active. For the same molecule, the outcome in the data set with Staphylococcus aureus [12] was inactive.
As a reminder, the IC50 is the concentration at which inhibition is half-maximal. Molecule `CC[C@H](C)[C@H](NC(=O)[C@H](CCCCN)NC(=O)[C@H](CC(C)C)NC(=O)[C@H](C)NC(=O)CNC(=O)[C@H](CC(N)=O)NC(=O)[C@H](CC(C)C)NC(=O)[C@@H](NC(=O)[C@H](CCCCN)NC(=O)[C@H](CCCCN)NC(=O)[C@H](Cc1c[nH]c2ccccc12)NC(=O)[C@H](Cc1ccccc1)NC(=O)[C@H](CCCCN)NC(=O)[C@H](CCCNC(=N)N)NC(=O)[C@H](CCCNC(=N)N)NC(=O)[C@@H](NC(=O)Cn1cc(CCCC(=O)N[C@@H](Cc2ccc(Oc3no[n+]([O-])c3S(=O)(=O)c3ccccc3)cc2)C(=O)OC)nn1)[C@@H](C)O)C(C)C)C(=O)N[C@@H](C)C(=O)N1CCC[C@H]1C(=O)N[C@@H](Cc1ccccc1)C(=O)N[C@@H](CC(C)C)C(=O)N[C@@H](CC(C)C)C(=O)NCC(=O)O` (X1-TRRKFWKKVLNGALKIAPFLLG-OH) had an IC50 in the data set with Erythrocyte of more than 380 µM. For the same molecule, the result in the data set with Cell membrane [15], in the data set on Cell membrane [16], with Cell membrane [19], in the data set with Cell membrane [20], with Staphylococcus aureus [9] and in the data set with Staphylococcus aureus [21] was Active. The outcome in the data set on Escherichia coli [10], with Staphylococcus aureus [11], with Staphylococcus aureus [12] and in the data set with Escherichia coli [13] was Active. Further, the inhibition at 100 µM in the data set on Staphylococcus aureus [1] worked out at 100%; with Escherichia coli [3], 80.9%; with Staphylococcus aureus [14], 64.1%. The Activity was 4.54 log10CFU in the data set on Staphylococcus aureus [2], “Non-Toxic” in data set [17] and 5.92 log10CFU in the data set on Staphylococcus aureus [22]. Also, the inhibition result in the data set with Staphylococcus aureus [4] and in the data set with Escherichia coli [7] was “inactive” each time. Also, the inhibition result in the data set on Staphylococcus aureus [18] and with Staphylococcus aureus [6] was “Active” throughout. The MIC in the data set with Escherichia coli [5] and against Staphylococcus aureus [8] was more than 50 µM throughout. Also, the outcome in the data set with Staphylococcus aureus [23] was inactive.
Turning to `CC(=O)OCC1=C(C(=O)O)N2C(=O)[C@@H](NC(=O)CCC[C@@H](N)C(=O)O)[C@H]2SC1` [CEPHALOSPORIN C], in the data set on Staphylococcus aureus [1], the inhibition entry is “inactive”. Further, the Activity with Staphylococcus aureus [2] was found to be 4.97 log10CFU. Moreover, the inhibition entry in the data set on Staphylococcus aureus [18] and in the data set with Staphylococcus aureus [24] was “Active” each time.
With H-TRRKFWKKVLNGALKIAPFLLG-OH, the inhibition entry with Staphylococcus aureus [1], in the data set with Staphylococcus aureus [18] and in the data set with Staphylococcus aureus [24] was “Active” in each case. In the data set on Staphylococcus aureus [2], the Activity came out at 5.4 log10CFU. In addition, the inhibition result in the data set on Escherichia coli [3] and with Staphylococcus aureus [14] was “inactive” each time. Further, the MIC against Escherichia coli [5] and against Staphylococcus aureus [8] was more than 50 µM each time. Moreover, the outcome with Staphylococcus aureus [9] and in the data set on Escherichia coli [10] was inactive.
